Assay [1] can be described thus: inhibitors of TNFa-induced NFkB p65 translocation, primary screen, imaging, HUVEC, MLSMR starter and 10KST1 sets (AID 438;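 active = inhibition above 20% together with a positive visual image hit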;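 note: compound added about 3h40 before a 20 min TNFalpha stimulation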;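 for inhibition: signal is the nuclear over cytoplasmic p65 intensity ratio per well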). Conditions: HUVEC TNFa-induced p65 nuclear translocation; cell count: measured here: nuclei count (cytotoxicity indicator), at 2.08 µM; inhibition: at 2 µM, stronger effect = higher value, 0% TNFa-plus-vehicle, 100% no-TNFa wells.
Assay [2] can be described thus: inhibitors of E-selectin induction by TNFa, primary screen, imaging, HUVEC, immunofluorescence, MLSMR starter and 10KST1 sets (AID 487;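 active = visually confirmed hit in the image check and inhibition above 20%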;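 for inhibition: signal is fraction of cell area covered by stained E-selectin grains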;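 for nuclei count: 100% = median nuclei count of all wells on the same plate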). To be noted: HUVEC TNFalpha-induced E-selectin immunofluorescence imaging, at 2 µM; inhibition: stronger effect = higher value; nuclei count: measured here: cell number, toxicity.
The nature of assay [3]: DUSP6 inhibitors restoring Erk phosphorylation by chemical complementation, primary imaging in DUSP6-transfected HeLa (AID 609;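 active = compounds giving at least 50% inhibition in the cell-based MKP-3 phosphatase rescue imaging test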;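 for inhibition: phospho-Erk level distribution per well compared with pooled transfected vehicle control wells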). Conditions: HeLa MKP-3 transfected, phospho-Erk imaging KS statistic, at 10 µM, cells stimulated with TPA for 15 min.
Assay [4] deals with Dual specificity protein phosphatase 6 (Homo sapiens) (UniProt Q16828). The assay is described as above. Conditions: HeLa MKP-3 transfected, phospho-Erk imaging KS statistic; at 10 µM; stronger effect = higher value; cells stimulated with TPA for 15 min.
Assay [5] has as its target Voltage-gated potassium channel subunit beta-2 (Rattus norvegicus) (UniProt P62483). The assay can be described thus: KvBeta enzyme negative modulators, primary screen, biochemical, NADPH fluorescence (AID 622;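 active = fluorescence slope higher than the sample average by over 3 SD, cut at about -0.22 in these data, passing the limit was not always enough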;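 note: slope of raw intensity against log time taken from 70 to 1610 s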). Conditions: recombinant KvBeta, 4-cyanobenzaldehyde reduction, at 10 µM, stronger effect = higher value.
Assay [6] has the same target. Kind of assay: KvBeta positive modulators, primary screen, biochemical, NADPH fluorescence (AID 623;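 active = NADPH fluorescence slope more negative than the mean of all samples by about 3 SD, 99.7% confidence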;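 note: fluorescence intensity change per second fitted from 20 to 320 s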). To be noted: Recombinant KvBeta, NADPH fluorescence decrease slope, 10 min; at 10 µM; stronger effect = lower value.
The target in assay [7] is Alpha-2C adrenergic receptor (Homo sapiens) (UniProt P18825). Kind of assay: modulators of alpha2C/GIRK thallium flux, primary screen, cell-based, HEK293 alpha2C/GIRK1/2 (AID 624).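 Note: slope of fluorescence ratio to pre-addition baseline per second over 15 to 24 s.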 To be noted: thallium flux BTC fluorescence, at 10 µM, actives lie on both sides.
A short description of assay [8]: inhibitors of larval lipid processing in zebrafish, primary screen, whole organism, PED6 fluorescence, gall bladder and intestine (AID 686;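 active = a full or partial loss of lipid-probe fluorescence in the fish gall bladder, intestine or both, judged by eye; inactive = no fluorescence loss, or compound toxic to the fish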;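 note: larvae 5 to 7 days old with five fish per well; signal comes from phospholipase A2 cleavage of quenched PED6 carried via bile; overnight exposure to compound and PED6 before scoring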). Conditions: Zebrafish larvae PED6 lipid processing, fluorescence scoring; screened at 20 µM (by protocol). A digest of the protocol:
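Also added: quenched phospholipase substrate PED6, 100 nM final, ingested by larvae; System: zebrafish larvae, 5-7 d; Quantity: 5 larvae per well; Compound: 20 µM single dose; Schedule: overnight compound and PED6 incubation; Read-out: visual per-well fluorescence inhibition score; Measured by: By-eye fluorescence microscopy; Medium: E3.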

Assay [9] can be described thus: inhibitors of Chlamydomonas gravitaxis, primary screen, whole organism, Chlamydomonas reinhardtii, WT vs cilia-less mutant, absorbance, 96-well (AID 463189;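 active = inhibition at or above 50% relative to wild type and mutant plate controls; inactive = inhibition below 50%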;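 note: 0% = wild type cc124 cells in DMSO and 100% = ciliumless bld1 mutant cells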). Conditions: OD600 absorbance, 2 days, at 10 µM, stronger effect = higher value.
[10] abbreviates: measured here: cell density z-score.
Setting [11] is: measured here: nuclear c-Myc green intensity z-score.
Setting [12] is: measured here: nuclear pErk red intensity z-score, stronger effect = higher value.

Active and inactive are the calls of the source.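 Rule for the calls, unless noted: active = fluorescence slope after compound addition differing from the mean of all screened samples at 99.7% confidence, in either direction; inactive = the rest.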

Sequence of Alpha-2C adrenergic receptor (Homo sapiens) (P18825 whole entry, looked up): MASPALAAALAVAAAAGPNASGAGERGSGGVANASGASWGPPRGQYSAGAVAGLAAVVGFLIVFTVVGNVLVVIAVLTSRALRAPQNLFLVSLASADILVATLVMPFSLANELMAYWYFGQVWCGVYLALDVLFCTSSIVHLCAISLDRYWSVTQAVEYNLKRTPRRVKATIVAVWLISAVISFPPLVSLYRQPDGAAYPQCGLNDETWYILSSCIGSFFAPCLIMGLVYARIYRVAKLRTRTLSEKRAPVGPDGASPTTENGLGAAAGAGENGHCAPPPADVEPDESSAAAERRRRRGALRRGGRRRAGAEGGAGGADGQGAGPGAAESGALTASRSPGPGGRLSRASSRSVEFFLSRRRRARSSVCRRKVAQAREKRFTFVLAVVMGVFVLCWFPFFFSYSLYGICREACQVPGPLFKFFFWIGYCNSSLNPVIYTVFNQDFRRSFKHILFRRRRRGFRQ
Sequence of Dual specificity protein phosphatase 6 (Homo sapiens) (Q16828 whole entry, looked up): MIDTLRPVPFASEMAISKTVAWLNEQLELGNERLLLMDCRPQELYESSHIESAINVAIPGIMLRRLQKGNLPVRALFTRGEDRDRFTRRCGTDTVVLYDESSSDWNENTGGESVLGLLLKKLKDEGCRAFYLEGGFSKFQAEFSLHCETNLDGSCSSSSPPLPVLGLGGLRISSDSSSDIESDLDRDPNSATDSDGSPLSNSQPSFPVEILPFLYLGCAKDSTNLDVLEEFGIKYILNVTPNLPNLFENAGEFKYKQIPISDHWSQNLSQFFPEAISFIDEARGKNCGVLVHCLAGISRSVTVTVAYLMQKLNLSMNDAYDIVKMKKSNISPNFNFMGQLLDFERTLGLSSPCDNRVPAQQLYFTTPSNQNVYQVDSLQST
Sequence of Voltage-gated potassium channel subunit beta-2 (Rattus norvegicus) (P62483 whole entry, looked up): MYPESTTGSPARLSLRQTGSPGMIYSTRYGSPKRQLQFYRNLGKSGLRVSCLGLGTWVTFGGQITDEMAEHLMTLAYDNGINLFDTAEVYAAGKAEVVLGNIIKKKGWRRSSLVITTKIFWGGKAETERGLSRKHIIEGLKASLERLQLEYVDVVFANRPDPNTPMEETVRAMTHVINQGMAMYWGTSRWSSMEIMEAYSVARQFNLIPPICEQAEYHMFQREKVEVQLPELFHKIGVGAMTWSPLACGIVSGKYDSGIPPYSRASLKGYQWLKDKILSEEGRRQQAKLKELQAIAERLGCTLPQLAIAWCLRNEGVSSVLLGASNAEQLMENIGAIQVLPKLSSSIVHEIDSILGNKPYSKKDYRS

With `C=CCn1cnc2c(c1=O)c1nc3ccccc3nc1n2-c1ccc(Cl)cc1`, the cell count in [1] came out at 479. The inhibition in assay [1] is -0.2% (inactive); in assay [2], -57.8% (inactive); in assay [4] it was 3.5% (inactive); in assay [9], 22.7% (inactive). The same compound showed a nuclei count in [2] of 97.9%. Also, the z-score in assay [3] (setting [10]) was 0.198; in assay [3] (setting [11]), -0.115; in assay [3] (setting [12]), -0.677. For the same compound, in assay [5], the fluorescence slope was -0.489 (inactive). The NADPH fluorescence slope in [6] is -1.8e-05 (inactive). Also, the slope in assay [7] was 0.00468 (inactive). In addition, the call in assay [8] was inactive.
As to `CNc1oc(-c2ccc(Cl)cc2)nc1C#N`, the cell count in [1] came to 444. In addition, the inhibition was -4.2% (inactive) in assay [1], -114% (inactive) in [2], 6.04% (inactive) in assay [4] and 7.15% (inactive) in assay [9]. In [2], this compound registered a nuclei count of 169%. For the same compound, the z-score in assay [3] (setting [10]) is -1.3; in assay [3] (setting [11]), -0.483; in assay [3] (setting [12]), -0.6. For the same compound, in assay [5], the fluorescence slope was -0.263 (inactive). Further, the NADPH fluorescence slope in assay [6] is -4.5e-06 (inactive). Also, in assay [7], the slope was 0.00621 (inactive). The call in [8] was inactive.
Regarding `Clc1ccc(-c2nnc3sc(Cc4cccs4)nn23)c(Cl)c1`, the cell count in assay [1] was found to be 664. The inhibition in assay [1] is 0.3% (inactive); in [2] it was -136% (inactive); in assay [4] it was -9.66% (inactive); in [9] it was 37.7% (inactive). The compound also yielded a nuclei count in [2] of 169%. In addition, the z-score was 0.203 in [3] (setting [10]), 0.587 in assay [3] (setting [11]) and -0.53 in [3] (setting [12]). Moreover, the fluorescence slope in [5] was -0.43 (inactive). Moreover, the NADPH fluorescence slope in [6] is -0.00015 (inactive). In assay [7], the slope is 0.00477 (inactive). Also, the compound was classed as inactive in assay [8].
Regarding `Cn1c(=NCC(O)COc2ccccc2)sc2ccccc21` (centres undefined), in assay [1], the cell count was found to be 482. Also, the inhibition in assay [1] was 7.1% (inactive); in assay [2] it was -85.2% (inactive); in [4], -8.95% (inactive); in assay [9] it was 16.2% (inactive). Also, the nuclei count in assay [2] was 167%. Also, the z-score is 0.424 in assay [3] (setting [10]), -0.57 in assay [3] (setting [11]) and 0.805 in [3] (setting [12]). Besides, in assay [5], the fluorescence slope is -0.367 (inactive). For the same compound, the NADPH fluorescence slope in [6] is -3.8e-05 (inactive). For the same compound, the slope in [7] was 0.00465 (inactive). Besides, the call in assay [8] was inactive.
In the case of `CN(C)CC(O)COc1ccc(C(C)(C)c2ccc(OCC(O)CN(C)C)cc2)cc1` (centres undefined), the cell count in assay [1] came out at 459. For the same compound, the inhibition is 2.6% (inactive) in assay [1], -216% (inactive) in [2], -5.62% (inactive) in [4] and -19.9% (inactive) in [9]. The same compound returned a nuclei count in assay [2] of 154%. The values for the z-score in [3] (setting [10]), in [3] (setting [11]) and in [3] (setting [12]) were -1.06, 1.22 and 0.592, respectively. In addition, in assay [5], the fluorescence slope is -0.397 (inactive). The NADPH fluorescence slope in assay [6] is -3.1e-05 (inactive). In addition, the slope in assay [7] is 0.0054 (inactive). Besides, in assay [8], the compound was classed as inactive.
On to `CC(C)C1=C2OC(N)=C(C#N)C(C#N)=C2C(C)CC1` (centres undefined), for which the cell count in assay [1] was 361. Besides, the inhibition is -6.8% (inactive) in assay [1], -144% (inactive) in assay [2], 7.48% (inactive) in assay [4] and 13% (inactive) in assay [9]. The nuclei count in [2] worked out at 150%. Besides, the z-score came out at 0.333 in assay [3] (setting [10]), 0.379 in [3] (setting [11]) and 0.759 in assay [3] (setting [12]). In [5], the fluorescence slope is -0.391 (inactive). Further, the NADPH fluorescence slope in assay [6] was -3.9e-05 (inactive). In addition, in assay [7], the slope was 0.0063 (inactive). Also, the result in assay [8] was inactive.
With `Cc1ccc2[nH]c3c(N4CCCCCC4)ncnc3c2c1`, the cell count in assay [1] amounted to 377. In addition, the inhibition was -11.4% (inactive) in assay [1], -85.7% (inactive) in assay [2], -3.5% (inactive) in assay [4] and -9.6% (inactive) in [9]. Moreover, the nuclei count in [2] is 159%. The z-score was 1.13 in [3] (setting [10]), -0.284 in assay [3] (setting [11]) and -0.123 in [3] (setting [12]). Also, in [5], the fluorescence slope is -0.44 (inactive). Besides, the NADPH fluorescence slope in [6] was -0.000151 (inactive). Further, the slope in [7] is 0.00355 (inactive). Moreover, the outcome in assay [8] was inactive.
As for `CSc1nc(C)cc(OCCNS(=O)(=O)c2cc(C)ccc2C)n1`, the cell count in assay [1] was determined as 384. Besides, the inhibition in assay [1] was -16% (inactive); in assay [2] it was -21.6% (inactive); in assay [4] it was 12.3% (inactive); in assay [9], 117% (active). The compound further yielded a nuclei count in assay [2] of 141%. The z-score in assay [3] (setting [10]) was 0.846; in [3] (setting [11]) it was -0.567; in [3] (setting [12]), -1.02. In addition, the fluorescence slope in assay [5] was -0.414 (inactive). Besides, the NADPH fluorescence slope in assay [6] is -8.3e-05 (inactive). The slope in assay [7] is 0.00593 (inactive). Moreover, in assay [8], the compound was called inactive.
On to `Cc1ccc(C2C(C(=O)c3cc4ccccc4o3)=C(O)C(=O)N2CCN(C)C)o1` (centres undefined), for which, in [1], the cell count was 352. Also, the inhibition in assay [1] is -3% (inactive); in assay [2], 23.2% (inactive); in assay [4], -6.48% (inactive); in [9], -11.1% (inactive). The compound further came in with a nuclei count in assay [2] of 101%. The z-score in assay [3] (setting [10]) was -1.49; in [3] (setting [11]), 2.05; in [3] (setting [12]), -0.073. In [5], the fluorescence slope is -0.443 (inactive). Moreover, in assay [6], the NADPH fluorescence slope was -2.4e-05 (inactive). Moreover, the slope in assay [7] was 0.00982 (inactive). For the same compound, the compound was called inactive in [8].
With `Cc1ccccc1OCC(O)Cn1c(N2CCN(c3ccccc3)CC2)nc2c1c(=O)[nH]c(=O)n2C` (centres undefined), in assay [1], the cell count is 519. Also, the inhibition was -0.6% (inactive) in assay [1], -227% (inactive) in [2], 8.76% (inactive) in assay [4] and 22.7% (inactive) in assay [9]. In assay [2], the nuclei count was found to be 134%. Moreover, the results for the z-score in [3] (setting [10]), in assay [3] (setting [11]) and in assay [3] (setting [12]) were -0.379, -1.18 and 0.818, respectively. Also, the fluorescence slope in assay [5] is -0.537 (inactive). In addition, the NADPH fluorescence slope in [6] is -3.2e-05 (inactive). Moreover, the slope in assay [7] was 0.00634 (inactive). The result in [8] was inactive.
As to `c1coc(-c2nnc3sc(-c4cccs4)nn23)c1`, in assay [1], the cell count worked out at 471. The inhibition is 2.8% (inactive) in assay [1], -41.9% (inactive) in assay [2], -13.3% (inactive) in assay [4] and 3.53% (inactive) in assay [9]. In addition, in assay [2], the nuclei count was determined as 132%. For the same compound, the z-score in [3] (setting [10]) was -1.75; in assay [3] (setting [11]) it was 0.838; in assay [3] (setting [12]), 2.17. Further, the fluorescence slope in assay [5] is -0.459 (inactive). Besides, in assay [6], the NADPH fluorescence slope was 9.9e-06 (inactive). Also, the slope in [7] was 0.00352 (inactive). Further, the outcome in [8] was “active; weak signal in gallbladder and intestine”.
On to `Cc1ccc(C(=O)CSC2=C(C#N)C(c3ccco3)C3=C(CCCC3=O)N2)cc1` (centres undefined), for which, in [1], the cell count was determined as 333. Moreover, the inhibition was -7.4% (inactive) in assay [1], -98.2% (inactive) in assay [2], 1.42% (inactive) in [4] and 8.93% (inactive) in assay [9]. In addition, in [2], the nuclei count is 165%. The z-score in [3] (setting [10]) is 1.35; in [3] (setting [11]) it was -1.13; in assay [3] (setting [12]), 0.366. For the same compound, in assay [5], the fluorescence slope was -0.449 (inactive). For the same compound, in assay [6], the NADPH fluorescence slope was -0.000148 (inactive). For the same compound, in assay [7], the slope is 0.00654 (inactive). The compound was called inactive in [8].
With `COCCn1c(N)c(C(=O)NCC2CCCO2)c2nc3ccccc3nc21` (centres undefined), the cell count in assay [1] was 564. Also, the inhibition in [1] is -8.3% (inactive); in assay [2] it was -74.5% (inactive); in assay [4], -11.5% (inactive); in assay [9], 26.2% (inactive). In assay [2], this compound registered a nuclei count of 106%. The z-score in assay [3] (setting [10]) was 0.365; in assay [3] (setting [11]), -2.02; in assay [3] (setting [12]), 0.128. In assay [5], the fluorescence slope is -0.0102 (inactive). Further, the NADPH fluorescence slope in assay [6] was 7e-06 (inactive). Besides, in assay [7], the slope is 0.00477 (inactive). Moreover, in [8], the result was inactive.

In general, inhibition refers to the relative decrease from the control value, in per cent.

Values taken from PubChem BioAssay.
